According to BindingDB's records for doi:10.1039/c1md00059d (Centre National De La Recherche Scientifique, 2011):

Target: T1, Vitamin D3 receptor A (Danio rerio, UniProt Q9PTN2)
T1 sequence (Q9PTN2 whole entry): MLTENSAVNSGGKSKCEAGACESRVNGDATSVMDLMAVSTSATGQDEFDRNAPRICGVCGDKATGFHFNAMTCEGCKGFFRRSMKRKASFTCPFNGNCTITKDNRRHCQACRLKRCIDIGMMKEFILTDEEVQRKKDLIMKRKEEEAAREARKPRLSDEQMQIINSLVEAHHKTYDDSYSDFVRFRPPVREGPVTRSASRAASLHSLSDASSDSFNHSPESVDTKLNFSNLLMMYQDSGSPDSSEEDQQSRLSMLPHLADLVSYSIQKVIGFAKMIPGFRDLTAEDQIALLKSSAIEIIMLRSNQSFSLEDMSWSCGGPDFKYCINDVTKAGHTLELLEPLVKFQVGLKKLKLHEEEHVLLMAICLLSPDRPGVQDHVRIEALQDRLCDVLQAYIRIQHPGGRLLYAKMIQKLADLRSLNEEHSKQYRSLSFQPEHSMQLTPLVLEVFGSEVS
Assay: Agonist activity at zebrafish VDR LBD assessed as binding affinity to TAMRA-labeled SRC-1 peptide by fluorescence anisotropy assay
Method in brief: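 Titrations were run in the presence of ligand, and peptide recruitment was monitored by fluorescence anisotropy to derive kd.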

| SMILES | Kd [µM] |
| --- | --- |
| [2H]C([2H])([2H])C(O)(CCC[C@@H](CC#CC(O)(C(F)(F)F)C(F)(F)F)[C@H]1CC[C@H]2/C(=C/C=C3C[C@H](O)C[C@@H](O)C3)CCC[C@]12C)C([2H])([2H])[2H] | 1.8 |
| [2H]C([2H])([2H])C(O)(CCC[C@H](CC#CC(O)(C(F)(F)F)C(F)(F)F)[C@H]1CC[C@H]2/C(=C/C=C3C[C@H](O)C[C@@H](O)C3)CCC[C@]12C)C([2H])([2H])[2H] | 1.8 |
| C=C1/C(=C\C=C2/CCC[C@]3(C)[C@@H](C(CCCC(C)(C)O)CCCC(C)(C)O)CC[C@@H]23)C[C@H](O)C[C@H]1O | 3.3 |
